One block for each molecule: values may come before it. The source made the active and inactive calls. No cut-off for these calls is given here.
Assays:
[1] = biological target: T1, Beta-secretase 1 (Homo sapiens, UniProt P56817); assay: Inhibition of BACE1 in human SH-SY5Y cells harboring wild type APP695 assessed as increase in mature APP level at 5 uM after 24 hrs by ELISA relative to control; format: cell-based; parameters: scale not given: the % may be the effect or the level left; conditions: in the assay text read “by Western blot” for “by ELISA”
T1 sequence (P56817 whole entry): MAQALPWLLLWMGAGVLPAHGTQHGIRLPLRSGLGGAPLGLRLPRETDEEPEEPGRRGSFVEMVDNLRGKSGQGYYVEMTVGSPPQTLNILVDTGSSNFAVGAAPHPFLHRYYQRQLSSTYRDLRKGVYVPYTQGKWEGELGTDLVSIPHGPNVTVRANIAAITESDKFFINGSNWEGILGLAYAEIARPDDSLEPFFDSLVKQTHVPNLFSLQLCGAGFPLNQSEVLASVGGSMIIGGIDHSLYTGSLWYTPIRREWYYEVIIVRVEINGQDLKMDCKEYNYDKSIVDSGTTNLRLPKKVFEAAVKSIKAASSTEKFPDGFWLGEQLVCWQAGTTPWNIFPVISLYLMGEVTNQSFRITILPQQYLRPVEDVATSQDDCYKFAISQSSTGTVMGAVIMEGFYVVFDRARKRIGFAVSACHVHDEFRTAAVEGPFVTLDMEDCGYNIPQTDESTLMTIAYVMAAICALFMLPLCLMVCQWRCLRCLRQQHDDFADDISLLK
Outline: (§1)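 Full-length APP was resolved and detected with APP-C17 antiserum as two bands. The 110 kDa band is the immature, neosynthesized form and the 115 kDa band is the mature, glycosylated form. Both bands were quantified against the control condition. This was done in SH-SY5Y-APPwt cells and in primary neuronal cultures.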

[2] = biological target: T1, Beta-secretase 1; assay: Inhibition of BACE1 in human SH-SY5Y cells harboring wild type APP695 assessed as reduction in amyloid beta (1 to 40) level up to 5 uM after 24 hrs by ELISA; format: cell-based
Outline: (§2)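 Aβ1-40 and Aβ1-42 levels were measured by ELISA in APPwt-expressing SH-SY5Y cells after compound treatment.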

[3] = tested on: SH-SY5Y; assay: Inhibition of autophagy in human SH-SY5Y cells harboring wild type APP695 assessed as increase in p62 expression up to 5 uM after 24 hrs in presence of autophagic inhibitor BafA1 by DAPI staining based immunofluorescence assay; format: functional, cell-based
Outline: (§3)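 Cells were co-treated with compound and the autophagic flux inhibitor bafilomycin A1. p62 and LC3 accumulation were then assessed in SY5Y-APPwt cells and primary neurons.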

[4] = tested on: SH-SY5Y; assay: Cytotoxicity against human SH-SY5Y cells harboring wild type APP695 assessed as reduction in cell viability after 24 hrs by LDH assay; format: cell-based
[5] = biological target: T1, Beta-secretase 1; assay: Inhibition of BACE1 in human SH-SY5Y cells harboring wild type APP695 assessed as reduction in amyloid beta (1 to 40) level after 24 hrs by ELISA method; format: cell-based; outline: as §2
[6] = biological target: T1, Beta-secretase 1; assay: Inhibition of BACE1 in human SH-SY5Y cells harboring wild type APP695 assessed as reduction in sAPPbeta level up to 5 uM after 24 hrs by DAPI staining based electro-chemiluminescence immunoassay; format: cell-based
[7] = tested on: Primary neuron; assay: Inhibition of autophagy in C57BL6 mouse primary neuronal cells assessed as increase in lipidation of LC3-1 to LC3-2 up to 5 uM after 24 hrs in presence of autophagic inhibitor BafA1 by DAPI staining based immunofluorescence assay; format: functional; outline: as §3
[8] = tested on: Primary neuron; assay: Inhibition of autophagy in C57BL6 mouse primary neuronal cells assessed as increase in lipidation of LC3-1 to LC3-2 at 3 uM after 24 hrs by DAPI staining based immunofluorescence assay; format: functional
Outline: (§4)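 Autophagy markers were quantified against control: p62 expression and lipidation of LC3-I into LC3-II. Accumulation of p62- and LC3-positive vesicles was scored by immunofluorescence. This was done in SY5Y-APPwt cells and primary neurons.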

[9] = tested on: SH-SY5Y; assay: Inhibition of autophagy in human SH-SY5Y cells harboring wild type APP695 assessed as increase in lipidation of LC3-1 to LC3-2 up to 5 uM after 24 hrs in presence of autophagic inhibitor BafA1 by DAPI staining based immunofluorescence assay; format: functional, cell-based; outline: as §3
[10] = biological target: T1, Beta-secretase 1; assay: Inhibition of BACE1 in human SH-SY5Y cells harboring wild type APP695 assessed as reduction in amyloid beta (1 to 42) level up to 5 uM after 24 hrs by ELISA; format: cell-based; outline: as §2
[11] = biological target: T1, Beta-secretase 1; assay: Inhibition of BACE1 in human SH-SY5Y cells harboring wild type APP695 assessed as increase in alphaCTF level at 3 uM by Western blot method relative to untreated control; format: cell-based
Outline: (§5)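 APP C-terminal fragments (αCTFs and AICD) were detected by Western blot and scored as band intensity. Compounds were tested at 1, 3 and 10 µM.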

[12] = tested on: SH-SY5Y; assay: Inhibition of alpha secretase in human SH-SY5Y cells harboring wild type APP695 assessed as increase in sAPPalpha level up to 5 uM after 24 hrs by DAPI staining based electro-chemiluminescence immunoassay; format: cell-based
[13] = biological target: T1, Beta-secretase 1; assay: Inhibition of BACE1 in human SH-SY5Y cells harboring wild type APP695 assessed as increase in AICD level at 3 uM by Western blot method relative to untreated control; format: cell-based; outline: as §5
[14] = Cytotoxicity against C57BL6 mouse primary neuronal cells assessed as reduction in cell viability after 24 hrs by LDH assay; format: cell-based; conditions: primary neuron
[15] = tested on: Primary neuron; assay: Inhibition of autophagy in C57BL6 mouse primary neuronal cells assessed as increase in p62 expression at 3 uM after 24 hrs by DAPI staining based immunofluorescence assay; format: functional; outline: as §4
[16] = biological target: Beta-secretase 1 (Mus musculus) (UniProt P56818); assay: Inhibition of BACE1 in C57BL6 mouse primary neuronal cells assessed as accumulation of APP-CTF level up to 5 uM after 24 hrs by DAPI staining based immunofluorescence assay
Beta-secretase 1 (Mus musculus), sequence (P56818 whole entry): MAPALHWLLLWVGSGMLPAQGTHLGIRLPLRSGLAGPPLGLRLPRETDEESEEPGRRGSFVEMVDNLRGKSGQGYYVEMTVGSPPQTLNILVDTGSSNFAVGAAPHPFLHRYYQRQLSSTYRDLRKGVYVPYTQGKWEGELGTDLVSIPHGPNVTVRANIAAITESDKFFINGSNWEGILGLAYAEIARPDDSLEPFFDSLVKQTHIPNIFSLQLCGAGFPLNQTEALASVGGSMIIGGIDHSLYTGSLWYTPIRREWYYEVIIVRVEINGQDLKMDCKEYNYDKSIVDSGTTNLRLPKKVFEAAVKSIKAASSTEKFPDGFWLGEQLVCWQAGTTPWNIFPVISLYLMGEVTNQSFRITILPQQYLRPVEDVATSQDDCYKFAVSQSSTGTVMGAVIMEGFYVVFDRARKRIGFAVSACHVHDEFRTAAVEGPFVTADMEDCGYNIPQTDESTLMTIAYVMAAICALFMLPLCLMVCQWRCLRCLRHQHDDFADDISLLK

[17] = biological target: T1, Beta-secretase 1; assay: Inhibition of BACE1 in human SH-SY5Y cells harboring wild type APP695 assessed as increase in AICD level at 3 uM by Western blot method relative to chloroquine; format: cell-based; outline: as §5
[18] = tested on: SH-SY5Y; assay: Inhibition of autophagy in human SH-SY5Y cells harboring wild type APP695 assessed as increase in lipidation of LC3-1 to LC3-2 at 5 uM after 24 hrs by DAPI staining based immunofluorescence assay relative to control; format: functional; parameters: scale not given: the % may be the effect or the level left
Outline: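 SY5Y-APPwt cells treated at 5 µM alongside untreated control. LC3-I to LC3-II lipidation quantified from western blot bands. LC3- and p62-positive vesicles scored inside cells by immunofluorescence.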

[19] = tested on: Primary neuron; assay: Inhibition of autophagy in C57BL6 mouse primary neuronal cells assessed as increase in p62 expression up to 5 uM after 24 hrs in presence of autophagic inhibitor BafA1 by DAPI staining based immunofluorescence assay; format: functional; outline: as §3
[20] = tested on: SH-SY5Y; assay: Inhibition of autophagy in human SH-SY5Y cells harboring wild type APP695 assessed as increase in p62 expression at 5 uM after 24 hrs by DAPI staining based immunofluorescence assay relative to control; format: functional; parameters: scale not given: the % may be the effect or the level left; outline: as §4
[21] = biological target: T1, Beta-secretase 1; assay: Inhibition of BACE1 in human SH-SY5Y cells harboring wild type APP695 assessed as accumulation of APP-CTF level up to 5 uM after 24 hrs by ELISA; format: cell-based
[22] = biological target: Beta-secretase 1 (Mus musculus) (UniProt P56818); assay: Inhibition of BACE1 in C57BL6 mouse primary neuronal cells assessed as accumulation of AICD level up to 5 uM after 24 hrs by DAPI staining based immunofluorescence assay
[23] = biological target: Beta-secretase 1 (Mus musculus) (UniProt P56818); assay: Inhibition of BACE1 in C57BL6 mouse primary neuronal cells assessed as increase in mature APP level at 3 to 5 uM after 24 hrs by DAPI staining based immunofluorescence assay relative to control; parameters: scale not given: the % may be the effect or the level left
[24] = biological target: T1, Beta-secretase 1; assay: Inhibition of recombinant human BACE1 at 10 uM using Mca-S-E-[…]-L-D-AEF-R-K(Dnp)-R-R-NH2 as substrate after 60 mins by fluorescence assay relative to control
Outline: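 BACE-1 enzymatic activity was followed by cleavage of the fluorogenic peptide Mca-S-E-V-N-L-D-AE-F-R-K(Dnp)-R-R-NH2.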

[25] = biological target: T1, Beta-secretase 1; assay: Inhibition of BACE1 in human SH-SY5Y cells harboring wild type APP695 assessed as increase in alphaCTF level at 3 uM by Western blot method relative to chloroquine; format: cell-based; outline: as §5
[26] = biological target: T1, Beta-secretase 1; assay: Inhibition of BACE1 in human SH-SY5Y cells harboring wild type APP695 assessed as accumulation of AICD level up to 5 uM after 24 hrs by ELISA; format: cell-based
[27] = tested on: SH-SY5Y; assay: Inhibition of autophagy in human SH-SY5Y cells harboring wild type APP695 assessed as increase in p62 expression up to 5 uM after 24 hrs by DAPI staining based immunofluorescence assay; format: functional, cell-based; outline: as §4
[28] = tested on: Primary neuron; assay: Inhibition of autophagy in C57BL6 mouse primary neuronal cells assessed as increase in p62 expression up to 5 uM after 24 hrs by DAPI staining based immunofluorescence assay; format: functional; outline: as §4
[29] = tested on: Primary neuron; assay: Inhibition of autophagy in C57BL6 mouse primary neuronal cells assessed as increase in lipidation of LC3-1 to LC3-2 up to 5 uM after 24 hrs by DAPI staining based immunofluorescence assay; format: functional; outline: as §4
[30] = biological target: Beta-secretase 1 (Mus musculus) (UniProt P56818); assay: Inhibition of BACE1 in C57BL6 mouse primary neuronal cells assessed as increase in mature APP level up to 5 uM after 24 hrs by DAPI staining based immunofluorescence assay relative to control
[31] = tested on: SH-SY5Y; assay: Inhibition of autophagy in human SH-SY5Y cells harboring wild type APP695 assessed as increase in lipidation of LC3-1 to LC3-2 up to 5 uM after 24 hrs by DAPI staining based immunofluorescence assay; format: functional, cell-based; outline: as §4
[32] = biological target: T1, Beta-secretase 1; assay: Inhibition of BACE1 in human SH-SY5Y cells harboring wild type APP695 assessed as increase in mature APP level up to 5 uM after 24 hrs by ELISA; format: cell-based; conditions: in the assay text read “by Western blot” for “by ELISA”; outline: as §1

Structure (SMILES): CN(C)Cc1ccccc1-c1ccc(NCCCN2CCCCC2)c(OCCN2CCCCC2)c1
Activity [1]: 221%
inhibition [2]: Active
inhibition [3]: Active
Activity [4]: Non-Toxic
IC50 [5]: 2800 nM
inhibition [6]: Active
inhibition [7]: Active
inhibition [8]: Active
inhibition [9]: Active
inhibition [10]: Active
fold change (FC) [11]: 30
inhibition [12]: Active
fold change (FC) [13]: 40
Activity [14]: Non-Toxic
inhibition [15]: Active
inhibition [16]: Active
fold change (FC) [17]: 3.6
Activity [18]: 591%
inhibition [19]: Active
Activity [20]: 476%
inhibition [21]: Active
inhibition [22]: Active
Activity [23]: 130%
inhibition [24]: < 10%
fold change (FC) [25]: 6.4
inhibition [26]: Active

Structure (SMILES): CN(C)Cc1ccccc1-c1ccc(NCCCN2CCCCC2)c(OCCC2CCCCC2)c1
inhibition [2]: Active
inhibition [27]: inactive
Activity [4]: Non-Toxic
IC50 [5]: 2100 nM
inhibition [6]: Active
inhibition [10]: Active
inhibition [28]: inactive
inhibition [12]: Active
Activity [14]: Non-Toxic
inhibition [16]: inactive
fold change (FC) [17]: 0.1
inhibition [29]: inactive
inhibition [21]: inactive
inhibition [22]: inactive
inhibition [24]: < 10%
inhibition [30]: inactive
fold change (FC) [25]: 0.1
inhibition [31]: inactive
inhibition [32]: inactive
inhibition [26]: inactive

Structure (SMILES): CN(C)Cc1ccccc1-c1ccc(NCCN2CCCCC2)c(OCCCCN2CCCCC2)c1
fold change (FC) [17]: 4.8
fold change (FC) [25]: 4.4

Structure (SMILES): Oc1c(CN2CCCC2)cc(Nc2ccnc3cc(Cl)ccc23)cc1CN1CCCC1
IC50 [5]: 5100 nM
fold change (FC) [17]: 2.5
fold change (FC) [25]: 2.1

Structure (SMILES): c1ccc(-c2ccc(NCCCN3CCCCC3)c(OCCN3CCCCC3)c2)cc1
IC50 [5]: 5200 nM
fold change (FC) [17]: 2.1
fold change (FC) [25]: 2.4

Structure (SMILES): CN1CCN(Cc2ccccc2-c2ccc(NCCCN3CCCCC3)c(OCCN3CCCCC3)c2)CC1
IC50 [5]: 2600 nM
fold change (FC) [17]: 3.7
fold change (FC) [25]: 5.1

The remaining molecules from weak to strong by IC50 [5], led by results:

IC50 [5]: 2000 nM
fold change (FC) [17]: 3.4
fold change (FC) [25]: 4.5
Structure (SMILES): CN(C)Cc1ccccc1-c1ccc(NCCN2CCCCC2)c(OCCCN2CCCCC2)c1

IC50 [5]: 1700 nM
fold change (FC) [17]: 3
fold change (FC) [25]: 4.2
Structure (SMILES): CN(C)Cc1ccccc1-c1ccc(NCCCCN2CCCCC2)c(OCCN2CCCCC2)c1

IC50 [5]: 1500 nM
fold change (FC) [17]: 2.5
fold change (FC) [25]: 2.1
Structure (SMILES): CN(C)Cc1ccc(-c2ccc(NCCCN3CCCCC3)c(OCCN3CCCCC3)c2)cc1

IC50 [5]: 1500 nM
fold change (FC) [17]: 0.7
fold change (FC) [25]: 0.6
Structure (SMILES): CN(C)Cc1ccccc1-c1cccc(OCCN2CCCCC2)c1

Source: ChEMBL document CHEMBL4257565, “A phenotypic approach to the discovery of compounds that promote non-amyloidogenic processing of the amyloid precursor protein: Toward a new profile of indirect β-secretase inhibitors” (Eur J Med Chem, 2018)
